SMILES strings stand for the structures. In brackets after ≈: the same amount, converted by molar mass. Bounds are passed on as bounds.

The target in the first series is Voltage-gated inwardly rectifying potassium channel KCNH2 (Homo sapiens, UniProt Q12809). Nature of the series: Inhibition of hERG cardiac ion channel. It counts as toxicity.
Details: not given
The gist of the method: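 hERG channel inhibition was run by a contract lab. […] Determinations were made in duplicate or triplicate (n = 2 or 3).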
The IC50 is the point on the concentration scale where inhibition reaches its midpoint. In turn, `O=c1ccc2ncc(F)c3c2n1CC3C[C@H]1OC[C@H](NCc2ccc3c(c2)OCCO3)CO1` (some centres not stated) gave an IC50 of 100 µM.

Turning to `O=C1CSc2ccc(CN[C@H]3CO[C@H](CC4Cn5c(=O)ccc6ncc(F)c4c65)OC3)nc2N1` (some centres not stated), half-maximal inhibition (IC50) required 55 µM.

Another series concerns Staphylococcus aureus. Nature of the series: Antibacterial activity against cystic fibrosis isolate Staphylococcus aureus by CLSI method. It counts as functional.
Details: not given
Broadly, the MIC is the least concentration at which growth counts as inhibited. A lower MIC goes with inhibition by little substance. The molecule `O=c1ccc2ncc(F)c3c2n1CC3C[C@H]1OC[C@H](NCc2ccc3c(c2)OCCO3)CO1` (some centres not stated) registered an MIC of 0.25 µg/mL (≈ 0.551 µM).

With `O=C1CSc2ccc(CN[C@H]3CO[C@H](CC4Cn5c(=O)ccc6ncc(F)c4c65)OC3)nc2N1` (some centres not stated), the MIC amounted to 1 µg/mL (≈ 2.07 µM).

Turning to `O=c1ccc2ncc(=O)n3c2n1CC3CN1CCC(NCc2cc3c(cn2)OCCC3)CC1` (racemic), the MIC was found to be 0.25 µg/mL (≈ 0.557 µM).

The subject of the next series is Staphylococcus aureus. Nature of the series: Antibacterial activity against Staphylococcus aureus ATCC 29213 by CLSI method. The format is functional.
Details: not given
`O=c1ccc2ncc(F)c3c2n1CC3C[C@H]1OC[C@H](NCc2ccc3c(c2)OCCO3)CO1` (some centres not stated) returned an MIC of 0.125 µg/mL (≈ 0.276 µM).

For the molecule `O=C1CSc2ccc(CN[C@H]3CO[C@H](CC4Cn5c(=O)ccc6ncc(F)c4c65)OC3)nc2N1` (some centres not stated), 1 µg/mL (≈ 2.07 µM) was the least that counted as inhibitory (MIC).

Take `O=c1ccc2ncc(=O)n3c2n1CC3CN1CCC(NCc2cc3c(cn2)OCCC3)CC1` (racemic): the MIC was found to be 0.25 µg/mL (≈ 0.557 µM).

A further series has as its system Staphylococcus aureus. The experiment in a line: Antibacterial activity against methicillin-resistant Staphylococcus aureus USA300 by CLSI method. It counts as functional.
Details: not given
Regarding `O=c1ccc2ncc(F)c3c2n1CC3C[C@H]1OC[C@H](NCc2ccc3c(c2)OCCO3)CO1` (some centres not stated), the minimum inhibitory concentration (MIC) was determined as 0.125 µg/mL (≈ 0.276 µM).

As for `O=C1CSc2ccc(CN[C@H]3CO[C@H](CC4Cn5c(=O)ccc6ncc(F)c4c65)OC3)nc2N1` (some centres not stated), inhibition of growth (MIC) required 1 µg/mL (≈ 2.07 µM).

Molecule `O=c1ccc2ncc(=O)n3c2n1CC3CN1CCC(NCc2cc3c(cn2)OCCC3)CC1` (racemic) registered a minimum inhibitory concentration (MIC) of 0.25 µg/mL (≈ 0.557 µM).

The test system of the next series is Staphylococcus aureus. Nature of the series: Antibacterial activity against Staphylococcus aureus 3527 by CLSI method. It counts as functional.
Details: not given
Regarding `O=c1ccc2ncc(F)c3c2n1CC3C[C@H]1OC[C@H](NCc2ccc3c(c2)OCCO3)CO1` (some centres not stated), inhibition of growth (MIC) required 0.25 µg/mL (≈ 0.551 µM).

As to `O=C1CSc2ccc(CN[C@H]3CO[C@H](CC4Cn5c(=O)ccc6ncc(F)c4c65)OC3)nc2N1` (some centres not stated), the MIC worked out at 1 µg/mL (≈ 2.07 µM).

In turn, `O=c1ccc2ncc(=O)n3c2n1CC3CN1CCC(NCc2cc3c(cn2)OCCC3)CC1` (racemic) returned an MIC of 0.25 µg/mL (≈ 0.557 µM).

Another series deals with Staphylococcus aureus. Nature of the series: Antibacterial activity against Staphylococcus aureus harbouring GyrA D83N mutant by CLSI method.
Details: not given
The format is functional.
`O=c1ccc2ncc(F)c3c2n1CC3C[C@H]1OC[C@H](NCc2ccc3c(c2)OCCO3)CO1` (some centres not stated) showed a minimum inhibitory concentration (MIC) of 2 µg/mL (≈ 4.41 µM).

`O=C1CSc2ccc(CN[C@H]3CO[C@H](CC4Cn5c(=O)ccc6ncc(F)c4c65)OC3)nc2N1` (some centres not stated) came in with an MIC of 8 µg/mL (≈ 16.5 µM).

`O=c1ccc2ncc(=O)n3c2n1CC3CN1CCC(NCc2cc3c(cn2)OCCC3)CC1` (racemic) had a minimum inhibitory concentration (MIC) of 8 µg/mL (≈ 17.8 µM).

The target of another series is DNA gyrase (Staphylococcus aureus, UniProt P0A0K8+P20831). The experiment in a line: Inhibition of Staphylococcus aureus DNA gyrase supercoiling activity incubated for 25 min by ethidium bromide/bromophenol blue staining based agarose gel electrophoresis analysis. The format is protein-complex assay.
Details: not given
Consider `O=c1ccc2ncc(F)c3c2n1CC3C[C@H]1OC[C@H](NCc2ccc3c(c2)OCCO3)CO1` (some centres not stated), for which the IC50 was determined as 0.047 µM.

For the molecule `O=C1CSc2ccc(CN[C@H]3CO[C@H](CC4Cn5c(=O)ccc6ncc(F)c4c65)OC3)nc2N1` (some centres not stated), the IC50 is 1.4 µM.

For the next series, the target named is Topoisomerase IV (Staphylococcus aureus, UniProt P0C1S7+P0C1U9). Nature of the series: Inhibition of Staphylococcus aureus DNA topoisomerase 4 decatenation activity using kDNA as substrate incubated for 10 to 20 min by ethidium bromide/bromophenol blue staining based agarose gel electrophoresis analysis. It counts as protein-complex assay.
Details: not given
On to `O=c1ccc2ncc(F)c3c2n1CC3C[C@H]1OC[C@H](NCc2ccc3c(c2)OCCO3)CO1` (some centres not stated), for which the IC50 turned out to be 0.54 µM.

Molecule `O=C1CSc2ccc(CN[C@H]3CO[C@H](CC4Cn5c(=O)ccc6ncc(F)c4c65)OC3)nc2N1` (some centres not stated) showed an IC50 of 2.1 µM.

The test system of the next series is Staphylococcus aureus. Nature of the series: Selectivity ratio of IC50 for inhibition of Staphylococcus aureus DNA topoisomerase 4 decatenation activity to IC50 for inhibition of Staphylococcus aureus DNA gyrase supercoiling activity.
Details: not given
For the molecule `O=c1ccc2ncc(F)c3c2n1CC3C[C@H]1OC[C@H](NCc2ccc3c(c2)OCCO3)CO1` (some centres not stated), the Ratio IC50 came to 11.

For `O=C1CSc2ccc(CN[C@H]3CO[C@H](CC4Cn5c(=O)ccc6ncc(F)c4c65)OC3)nc2N1` (some centres not stated), the Ratio IC50 came out at 1.5.

Another series concerns Neisseria gonorrhoeae. The experiment in a line: Antimicrobial activity against Neisseria gonorrhoeae G strain harbouring type 2 topoisomerase GyrA S91F and ParE G410V mutant incubated for 20 to 24 hrs by CLSI protocol based broth microdilution method. It counts as functional. Conditions: time 20-24 hrs. (Broth dilution looks for growth in wells or tubes with falling amounts of substance.)
`O=c1ccc2ncc(F)c3c2n1CC3C[C@H]1OC[C@H](NCc2ccc3c(c2)OCCO3)CO1` (some centres not stated) had an MIC of 4 µg/mL (≈ 8.82 µM).

The next series deals with Neisseria gonorrhoeae. Nature of the series: Antimicrobial activity against wild type Neisseria gonorrhoeae ATCC 49226 incubated for 20 to 24 hrs by CLSI protocol based broth microdilution method. The format is functional. Conditions: time 20-24 hrs.
Regarding `O=c1ccc2ncc(F)c3c2n1CC3C[C@H]1OC[C@H](NCc2ccc3c(c2)OCCO3)CO1` (some centres not stated), the MIC was 0.25 µg/mL (≈ 0.551 µM).

The next series has as its system Neisseria gonorrhoeae. The experiment in a line: Antimicrobial activity against wild type Neisseria gonorrhoeae F strain incubated for 20 to 24 hrs by CLSI protocol based broth microdilution method. As to conditions: time 20-24 hrs. It counts as functional.
The molecule `O=c1ccc2ncc(F)c3c2n1CC3C[C@H]1OC[C@H](NCc2ccc3c(c2)OCCO3)CO1` (some centres not stated) displayed an MIC of 0.12 µg/mL (≈ 0.265 µM).

For a further series, the system named is Neisseria gonorrhoeae. The experiment in a line: Antimicrobial activity against Neisseria gonorrhoeae K strain harbouring type 2 topoisomerase GyrA S91F, D95N and ParC S87R, S88P mutant incubated for 20 to 24 hrs by CLSI protocol based broth microdilution method. The format is functional. As to conditions: time 20-24 hrs.
On to `O=c1ccc2ncc(F)c3c2n1CC3C[C@H]1OC[C@H](NCc2ccc3c(c2)OCCO3)CO1` (some centres not stated), for which 1 µg/mL (≈ 2.21 µM) was the least that counted as inhibitory (MIC).

The next series concerns Neisseria gonorrhoeae. The experiment in a line: Antimicrobial activity against wild type Neisseria gonorrhoeae O strain incubated for 20 to 24 hrs by CLSI protocol based broth microdilution method. The format is functional. As to conditions: time 20-24 hrs.
Regarding `O=c1ccc2ncc(F)c3c2n1CC3C[C@H]1OC[C@H](NCc2ccc3c(c2)OCCO3)CO1` (some centres not stated), it took 2 µg/mL (≈ 4.41 µM) to inhibit growth (MIC).

Another series has as its system Neisseria gonorrhoeae. Nature of the series: Antimicrobial activity against wild type Neisseria gonorrhoeae P strain incubated for 20 to 24 hrs by CLSI protocol based broth microdilution method. The format is functional. Conditions: time 20-24 hrs.
On to `O=c1ccc2ncc(F)c3c2n1CC3C[C@H]1OC[C@H](NCc2ccc3c(c2)OCCO3)CO1` (some centres not stated), for which the MIC came out at 2 µg/mL (≈ 4.41 µM).

In the next series the test system is Neisseria gonorrhoeae. The experiment in a line: Antimicrobial activity against wild type Neisseria gonorrhoeae V strain harbouring type 2 topoisomerase GyrA S91F, D95G and ParC S87R mutant incubated for 20 to 24 hrs by CLSI protocol based broth microdilution method. It counts as functional. As to conditions: time 20-24 hrs.
For `O=c1ccc2ncc(F)c3c2n1CC3C[C@H]1OC[C@H](NCc2ccc3c(c2)OCCO3)CO1` (some centres not stated), the minimum inhibitory concentration (MIC) was at most 0.03 µg/mL.

In the next series the test system is Neisseria gonorrhoeae. The experiment in a line: Antimicrobial activity against wild type Neisseria gonorrhoeae Y strain harbouring type 2 topoisomerase GyrA S91F, D95G and ParC S87R mutant incubated for 20 to 24 hrs by CLSI protocol based broth microdilution method. The format is functional. Conditions: time 20-24 hrs.
`O=c1ccc2ncc(F)c3c2n1CC3C[C@H]1OC[C@H](NCc2ccc3c(c2)OCCO3)CO1` (some centres not stated) came in with an MIC of at most 0.03 µg/mL.

Tested on in a further series: not listed separately
The experiment in a line: Metabolic stability in mouse liver microsomes assessed as half life. It counts as ADME, Microsome.
Details: not given
Broadly, the half-life is the time in which the quantity being followed falls by half. Consider `O=c1ccc2ncc(F)c3c2n1CC3C[C@H]1OC[C@H](NCc2ccc3c(c2)OCCO3)CO1` (some centres not stated), for which the half-life came to 13.9 min.

As for `O=C1CSc2ccc(CN[C@H]3CO[C@H](CC4Cn5c(=O)ccc6ncc(F)c4c65)OC3)nc2N1` (some centres not stated), the half-life amounted to 36.4 min.

Tested on in a further series: not listed separately
Nature of the series: Cytotoxicity activity against human K562 cells assessed as inhibition of cellular growth. It counts as toxicity, cell-based.
Details: not given
The gist of the method: (§1)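 Human K562 leukemia cells were tested alongside K/VP.5, an etoposide-resistant clonal subline derived from them that has reduced levels of human topoisomerase IIα. Cell growth inhibition was expressed as an IC50.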
Turning to `O=c1ccc2ncc(F)c3c2n1CC3C[C@H]1OC[C@H](NCc2ccc3c(c2)OCCO3)CO1` (some centres not stated), the concentration for half-maximal inhibition (IC50) turned out to be 34.8 µM.

For `O=C1CSc2ccc(CN[C@H]3CO[C@H](CC4Cn5c(=O)ccc6ncc(F)c4c65)OC3)nc2N1` (some centres not stated), the IC50 came out at 81.7 µM.

Tested on in another series: not listed separately
The experiment in a line: Cytotoxicity activity against human K/VP.5 cells assessed as inhibition of cellular growth. The format is toxicity, cell-based.
Details: not given
In short, it runs like this: as §1
Consider `O=c1ccc2ncc(F)c3c2n1CC3C[C@H]1OC[C@H](NCc2ccc3c(c2)OCCO3)CO1` (some centres not stated), for which the IC50 is 39.2 µM.

With `O=C1CSc2ccc(CN[C@H]3CO[C@H](CC4Cn5c(=O)ccc6ncc(F)c4c65)OC3)nc2N1` (some centres not stated), the half-maximal inhibitory concentration (IC50) turned out to be 128 µM.
